Experimental data reported in the EternaBench riboswitch data.

Test system: MS2 coat protein
Assay: apparent Kd, MS2 coat protein; higher = weaker binding; RNA-MaP array; tryptophan 2.4 mM where present
Procedure, shortened: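 Green signal from SNAP-549-labelled MS2 coat protein was normalised to red-channel RNA signal and to the median Fmax of control clusters. The protein was titrated from 0.7 or 1.5 nM, doubling to 3 µM, without and then with constant ligand, over designs transcribed by stalled E. coli RNA polymerase on Illumina sequencing-chip clusters, in 100 mM Tris-HCl pH 7.5, 80 mM KCl, 4 mM MgCl2, BSA, DTT, yeast tRNA and Tween-20. The apparent Kd is the median of filtered per-cluster binding-curve fits.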

[1] = designed as: OFF switch for tryptophan, no ligand
[2] = ligand present: tryptophan, designed as: OFF switch for tryptophan
[3] = designed as: ON switch for tryptophan, no ligand
[4] = ligand present: tryptophan, designed as: ON switch for tryptophan

Row | Sequence | apparent Kd [1] | apparent Kd [2] | apparent Kd [3] | apparent Kd [4]
1 | GCGACCCUGAGAUCCUGCGUAACGUGAACACGAGGACCGGUACGGCCGCCACUCGAGAGAACAUGAGGAUCACCCAUGUCUGAGC | 0.0204 µM | 0.0222 µM |  | 
2 | UUCUUUAAGUCGGCCGCCACUGAAACAUGAGGAUCACCCAUGUAAAUUUGGGAGUAGGUAUAUUACAGGACCGGGACUAUAGUAA | 0.03 µM | 0.0548 µM |  | 
3 | UGAUACCAGUCGGCCGCCACUACAUGAGGAUCACCCAUGUAUGGGUCAAUGCUAGAUACUAGCAGUAGGACCGGGACUGGUAUCU | 0.0114 µM | 0.0361 µM |  | 
4 | GAUACUAUGAAAGUAGUAUCUACGUGUUGACGAGGACCGGUACGGCCGCCACUCGACAUGAGGAUCACCCAUGUAUAGAAUAUGU |  |  | 0.0206 µM | 0.0148 µM
5 | ACACAUGAGGAUCACCCAUGUUGAGGAACACGAGGACCGGUACGGCCGCCACUCGACACAUGAGGAUCACCCAUGUGAUCACCCA |  |  | 0.141 µM | 0.169 µM
6 | UUGCCCAGUACGGCCGCCACUGUGUGCAGGGAACCCAGGUCCACAUGAGGAUCACCCAUGUACAGCAGGACCGGGUACUUGCAAU | 0.00903 µM | 0.0117 µM |  | 
7 | UAUUAUCAGUCGGCCGCCACUGACACAUGAGGAUCACCCAUGUAAUUUGGGUUAUAUAUAAAUUACAGGACCGGGACAAAUGCUA | 0.341 µM | 0.28 µM |  | 
8 | CGCGGUUGAGAUGGGCCUUUGAUAAGUCUGCGAGGACCGGUACGGCCGCCACUCGAGGACAUGAGGAUCACCCAUGUACUUCGCG | 0.0473 µM | 0.0178 µM |  | 
9 | AAAUGUACGUCGGCCGCCACUGCGCUGAAGACAGUCACAUGAGGAUCACCCAUGUACGACAAGGGUAGGACCGGGAUGUGAGGGU |  |  | 0.0914 µM | 0.0447 µM
10 | CAAUAAGUACCGGUCCUCAGAUCCUCAUGACGAGGACCGGUACGGCCGCCACUCGAAACAUGAGGAUCACCCAUGUAAUAAUAAC | 0.0409 µM | 0.0305 µM |  | 
11 | CCAUUGAUGACGGCCGCCACUGUCUACAUGAGGAUCACCCAUGUAUAGCAGGGUGGACCUAUGGACAGGACCGGGUCACUUGUCC | 0.011 µM | 0.0123 µM |  | 
12 | AAUAAUAUCCUCAUGUGAGUCGUACCAUAACGAGGACCGGUACGGCCGCCACUCGAACAUGAGGAUCACCCAUGUAGGUAUGAUA |  |  | 0.0859 µM | 0.2 µM
13 | AAUCAUGAAAACAUGACAUGAGGAUCACUCCGAGGACCGGUACGGCCGCCACUCGCGAGGAGGCGGACAUGAGGAUCACCCAUGU |  |  | 0.254 µM | 0.0663 µM
14 | GAUAUGGAAACAUGUCAGAUCCUUACCGGUCGAGGACCGGUACGGCCGCCACUCGAAAACGAGGAACAUGAGGAUCACCCAUGUA | 0.0497 µM | 0.0875 µM |  | 
15 | GACCCAUGAGUUGUAAAAGCUCAUGGGUCGCGAGGACCGGUACGGCCGCCACUCGGCUGUACAUGAGGAUCACCCAUGUCAGGGU |  |  | 0.134 µM | 0.761 µM
16 | GUCUUGGGAUCGGCCGCCACUACAUGAGGAUCACCCAUGUGGACAAAUAGGGUUUUUAAGCUCGGUAGGACCGGGAUUCGGACAU | 0.0129 µM | 0.0569 µM |  | 
17 | ACCGCGGUAUCGGCCGCCACUUGUGGGUUAAAUCUGGUACAUGAGGAUCACCCAUGUGUCUCCUCGAGGACCGGGAUAGCGUGAC |  |  | 0.158 µM | 0.0239 µM
18 | AUGGAGACCUCGGCCGCCACUCUCCAUGAGGAUCUCCCAUGUAACAUGAGGAUCACCCAUGUACUGAGGACCGGGAGGUCCUUGA |  |  | 0.0099 µM | 0.0108 µM
19 | CUAUAAAUAGCGGCCGCCACUUACUCAUGAGGUAACAACAUGAGGAUCACCCAUGUUUGAGGAUCAAGGACCGGGCUAUUUAUAG |  |  | 0.0298 µM | 0.0176 µM
